MC4R barr agon: MC4R agonists recruiting beta-arrestin, primary screen, cell-based, luminescence, agonist arm of biased-ligand search; U2OS MC4R beta-arrestin complementation; percent of melanotan II response, DMSO zero; activation, % at 8.9 µM; Melanocortin receptor 4 (Homo sapiens), P32245; 0.98% of 360,000 active;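 active = activation above a per-plate cutoff, the mean activation of sample wells on that plate plus 3 SD, cut at about 8% in these data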
MC4R antagonist: MC4R antagonists of cAMP signaling, primary screen, cell-based, TR-FRET, antagonist arm of biased-ligand search; 0.48% of 360,000 active; MC4R-expressing cells, MTII-stimulated cAMP, LANCE TR-FRET; Melanocortin receptor 4 (Homo sapiens), P32245; inhibition, % at 6.5 µM;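 active = inhibition above its plate's cutoff, the mean of tested wells on that plate plus 3 SD, cut at about 29% in these data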
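Test system: U2OS cells stably expressing human melanocortin 4 receptor (MC4R); also added: Melanotan II challenge; compound: 6.5 µM single dose; timing: 30-min compound preincubation, 1-h Melanotan II challenge, 1-h detection, room temperature; signal: Eu-cAMP/anti-cAMP TR-FRET, emission 671 nm; repeats: one well per compound, no replicates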
HTR2A ag: mouse Htr2a agonists via beta-arrestin recruitment, primary screen, cell-based, luminescence; CHO-K1 mHTR2A beta-arrestin complementation; percent of 30 µM serotonin response; activation, % at 7.6 µM; 0.66% of 360,000 active;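 active = activation above a run cutoff, the mean activation of all tested compounds plus 3 SD, cut at about 14% in these data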
AHR activator: AHR activators, primary screen, cell-based, luminescence, luciferase reporter, human. Aryl hydrocarbon receptor (Homo sapiens), P35869. AHR-responsive luciferase reporter cells. activation, % at 5 µM. 2.5% of 320,000 active; in the data active = activation above about 47%
Target sequence (P35869 whole entry, looked up): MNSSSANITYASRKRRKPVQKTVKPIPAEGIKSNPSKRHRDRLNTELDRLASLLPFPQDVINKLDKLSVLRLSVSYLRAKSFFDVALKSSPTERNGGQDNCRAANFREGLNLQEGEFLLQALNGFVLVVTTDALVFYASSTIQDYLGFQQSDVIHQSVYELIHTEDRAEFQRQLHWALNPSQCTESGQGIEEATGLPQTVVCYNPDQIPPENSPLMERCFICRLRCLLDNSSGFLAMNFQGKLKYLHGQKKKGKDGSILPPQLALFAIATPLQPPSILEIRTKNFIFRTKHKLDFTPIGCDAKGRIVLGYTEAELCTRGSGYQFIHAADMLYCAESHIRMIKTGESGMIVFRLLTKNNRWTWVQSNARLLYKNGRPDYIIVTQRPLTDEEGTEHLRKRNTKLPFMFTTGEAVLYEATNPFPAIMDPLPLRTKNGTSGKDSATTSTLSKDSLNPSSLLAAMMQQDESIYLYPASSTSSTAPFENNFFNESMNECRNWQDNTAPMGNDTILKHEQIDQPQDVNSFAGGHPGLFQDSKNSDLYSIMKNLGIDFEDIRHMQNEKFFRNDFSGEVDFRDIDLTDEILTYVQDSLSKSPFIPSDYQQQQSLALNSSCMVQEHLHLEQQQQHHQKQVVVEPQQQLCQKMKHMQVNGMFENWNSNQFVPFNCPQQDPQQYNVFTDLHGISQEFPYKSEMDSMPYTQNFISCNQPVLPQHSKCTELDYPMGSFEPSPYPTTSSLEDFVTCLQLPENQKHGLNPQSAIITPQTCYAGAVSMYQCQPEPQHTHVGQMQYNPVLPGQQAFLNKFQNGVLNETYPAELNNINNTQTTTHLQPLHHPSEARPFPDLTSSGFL
FXN GAA850 act: FXN promoter activators, primary screen, cell-based, luciferase luminescence, HEK293 lucGAA850; 0.56% of 360,000 active; activation, % at 6 µM; HEK293 lucGAA850 FXN promoter luciferase reporter, 24 h; percent of 10 µM SAHA response; AID 540364, 2011;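 active = activation above the average of all compounds screened plus 3 SD, cutoff fixed separately per campaign, cut at about 7.5% in these data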
U2OS cAMP counter: nonselective cAMP signaling inhibitors, parental cells, counter-screen for MC4R biased antagonist project, cell-based, TR-FRET, U2OS, forskolin, triplicate. shares compounds with MC4R antagonist. LANCE TR-FRET. inhibition, % at 6.5 µM. AID 602193, 2012. 26% of 1,600 active;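 active = mean inhibition over triplicates above the low-control well mean plus 3 SD, set per campaign, cut at about 13% in these data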;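 note: signal is single emission at 671 nm which falls as cellular cAMP rises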
MC4R cAMP antag: MC4R cAMP antagonists, retest, confirmation, cell-based, TR-FRET; shares compounds with MC4R antagonist; MC4R-expressing cells, MTII-stimulated cAMP; inhibition, % at 6.5 µM; 27% of 1,600 active; in the data active = inhibition above about 29%
Hits are given with their value; – = inactive; · = no result given. Shown are actives, neighbours in structure and some others; about 4.7% of the full set was active somewhere.

SMILES	MC4R barr agon	MC4R antagonist	HTR2A ag	AHR activator	FXN GAA850 act	U2OS cAMP counter	MC4R cAMP antag
COc1ccc(N2C(=O)C3CCCN3C2c2ccc(Cl)cc2)cc1 (stereo not given)	–	–	–	–	–	·	·
Cc1cc2c(cc1C)-n1nnnc1C(N1CCN(c3ccccn3)CC1)C(c1ccc3c(c1)OCO3)=N2 (stereo not given)	·	·	–	·	·	·	·
CCOC(=O)c1c(NC(=O)CCC(=O)O)sc2c1CC(C)(C)OC2	–	33	–	–	–	–	–
COC(=O)Cn1c(CN2CCN(c3ccc(F)cc3)CC2)nc2c1c(=O)n(C)c(=O)n2C	–	29	–	–	–	–	–
S=C(Cc1ccccc1)Nc1ccccc1	–	–	–	·	–	·	·
COc1ccc(NC(=O)c2cccc(-n3c(C)ccc3C)c2)c(OC)c1	–	29	–	–	–	–	–
O=C(Nc1ccc(F)cc1)C1CCCN(S(=O)(=O)c2cccc3nonc23)C1 (stereo not given)	–	32	–	–	–	–	–
O=C(NCc1ccc2c(c1)OCO2)c1nc(Cn2ccc([N+](=O)[O-])n2)no1	–	31	–	–	–	–	–
ClCC1NCC(c2ccccc2Cl)c2c1[nH]c1ccccc21 (stereo not given)	–	36	–	–	–	–	–
O=C(O)c1cnn(-c2nc(-c3ccc(Cl)cc3)cs2)c1C(F)(F)F	–	31	–	–	–	–	–
COc1ccc(CN2CC(C(=O)NCCCN3CCCC(C)C3)CC2=O)cc1 (stereo not given)	–	34	–	–	–	–	–
C/C(=N\NC(=O)c1ccc(Cl)c(Cl)c1)c1ccccn1	–	29	–	·	–	20	–
Cn1c(N)c(C(=O)COC(=O)CCC2CCCCC2)c(=O)n(C)c1=O	–	–	–	–	–	·	·
Cc1ccc2nc(-c3ccc(NC(=S)NC(=O)C(C)C)cc3)sc2c1	–	47	–	–	–	–	–
COc1ccc(C)cc1NS(=O)(=O)c1ccccc1	–	–	–	·	–	·	·
COc1ccc(OCCn2c(C)c(/C=N/n3cnnc3)c3ccccc32)cc1	–	–	–	–	–	·	·
COc1cc(C(=O)OC2CCOC2=O)cc(Cl)c1OC (stereo not given)	–	30.4	–	–	–	16.4	30.1
COc1ccc(Oc2c(Cl)cnn(-c3ccc(F)cc3)c2=O)cc1	–	57.6	–	–	–	40.3	72.6
Cc1ccsc1C1C(C#N)=C(N)Oc2n[nH]c(C)c21 (stereo not given)	–	29	–	–	–	–	–
Cc1ccccc1N1C(=O)c2cccc([N+](=O)[O-])c2C1=O	–	32.0	–	·	–	14.4	–
COC(=O)c1ccccc1NC(=O)CNC(=O)c1ccc(OC)c(OC)c1	–	31	–	–	–	–	–
CC(C)(C)CC(C)(C)c1ccc(O)c(Cc2ccc(Cl)cc2Cl)c1	–	44	–	·	–	–	–
Cc1cnc(C(=O)OCC(=O)NCc2ccc(Cl)cc2)cn1	–	–	–	–	–	·	·
Cc1ccc(-c2c(CC(=O)O)c(C)nc3sc4c(c23)CCCC4)cc1	–	29	–	–	–	–	–
O=C(Nc1ccc(S(=O)(=O)Nc2ncccn2)cc1)C1CC(=O)N(c2ccc(Cl)cc2)C1 (stereo not given)	–	–	–	–	–	·	·
SMILES	MC4R barr agon	MC4R antagonist	HTR2A ag	AHR activator	FXN GAA850 act	U2OS cAMP counter	MC4R cAMP antag
COc1ccc(-c2cc(C(=O)N(C)CC(=O)Nc3ccccc3C(F)(F)F)c3ccccc3n2)cc1OC	–	31	–	·	–	–	–
O=C(c1ccc(Cl)cc1)N1N=CCC1(O)c1ccc(Cl)cc1 (stereo not given)	–	–	–	–	–	·	·
CCOC(=O)c1c(NC(=O)COC(=O)CNC(=O)c2ccc(Cl)cc2Cl)sc(C(=O)N(C)C)c1C	–	31	–	–	–	–	–
COc1ccc(-c2cc(C(=O)OCC(=O)N3CCCCC3)c3ccccc3n2)cc1OC	–	37	–	–	–	–	–
Cc1ccc(Cn2c(O)c(N=O)c3ccccc32)cc1	–	–	–	–	–	·	·
Cn1cccc1/C=N/NC(=O)c1cccnc1	–	–	–	–	–	·	·
CCOC(=O)Cn1nnnc1CN(Cc1ccccc1)Cc1cc2cc(CC)ccc2[nH]c1=O	–	30	–	–	–	–	–
CC1=CC(=O)C(C(C)C)=C/C1=N/OS(=O)(=O)c1ccccc1	30.9	71.3	–	–	–	35.6	91.4
Cc1cccc(/C(N)=N/OC(=O)c2ccc(Cl)cc2Cl)c1	–	–	–	–	–	·	·
O=C1Nc2c(c(=O)[nH]c(=O)n2-c2ccc(F)cc2)C1(NS(=O)(=O)c1ccccc1)C(F)(F)F (stereo not given)	–	–	–	–	–	·	·
COCCCn1c(=O)/c(=C\c2cccc(OC)c2OC)s/c1=C(/C#N)C(=O)Nc1ccc(C(=O)O)cc1	–	29	–	–	–	–	–
CCCCN(C)c1c(C)nc2ccc(C(=O)Nc3cc(-c4ccccc4)ccc3OC)cn12	–	–	–	·	–	·	·
Cc1sc2nc(CN3CCOCC3)nc(Cl)c2c1C	–	32	–	–	–	–	–
COc1cccc(C(=O)N2CCN(Cc3ccccc3Br)CC2)c1	–	–	–	–	–	·	·
Cc1cccc(NC(=O)CNC(=O)CN2C(=O)NC3(CCCCC3C)C2=O)c1C (stereo not given)	–	–	–	–	–	·	·
O=c1c(-c2ccco2)nc2ccccc2n1C(CCc1ccccc1)c1nc2ccccc2[nH]1 (stereo not given)	·	·	–	·	·	·	·
COc1ccc(CNC(=O)COC(=O)[C@H](Cc2c[nH]c3ccccc23)NC(=O)c2cccs2)cc1	–	43	–	–	–	22	–
CCc1ccccc1Nc1nc2ccccc2[nH]1	–	–	–	–	–	·	·
C(/C=C/c1ccccc1)=N/N1CCN(c2ccccc2)CC1	–	–	–	–	–	·	·
O=C(CS(=O)c1ccc(C(F)(F)F)cc1[N+](=O)[O-])Oc1ccc(Cl)cc1 (stereo not given)	–	33	–	–	–	–	–
CC(C)(C)c1nc(SCC(=O)NC2CCCC2)c2ccccc2n1	–	29	–	–	–	–	–
CCc1nc2c(OCc3ccc(Cl)cc3Cl)cccn2c1N(C)C(=O)C1CC1	–	–	–	·	–	·	·

Compound activity (PubChem)
